KCNK3 block = human KCNK3 channel inhibition, primary screen. O14649. CHO-KCNK3 thallium flux, FluxOR fluorescence; hits give low values. B-score at 10 µM. actives 0.84% (n = 340,000). AID 602410;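 active = B-score under library mean minus 4 SD, starting fluorescence ratio at most library mean plus 5 SD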;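 note: more negative B-score means stronger inhibition of thallium flux through KCNK3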
Kir21 inh = inhibitors of mouse Kir2.1 inward-rectifier potassium channel; P35561; HEK293-Kir2.1, FluxOR thallium flux fluorescence; hits give low values; B-score at 10 µM; actives 0.85% (n = 310,000); AID 1672;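 active = fluorescence ratio B-score at or below minus 3 SD of library scores, with starting-brightness B-score within 2 SD, cut at about -4.2 in these data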;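 note: channel flux triggered by added potassium and thallium sulfate stimulus; B-score of peak minus minimum fluorescence over baseline after thallium stimulus; more negative B-score means stronger Kir2.1 block with less thallium influx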
Target sequence (P35561 whole entry, looked up): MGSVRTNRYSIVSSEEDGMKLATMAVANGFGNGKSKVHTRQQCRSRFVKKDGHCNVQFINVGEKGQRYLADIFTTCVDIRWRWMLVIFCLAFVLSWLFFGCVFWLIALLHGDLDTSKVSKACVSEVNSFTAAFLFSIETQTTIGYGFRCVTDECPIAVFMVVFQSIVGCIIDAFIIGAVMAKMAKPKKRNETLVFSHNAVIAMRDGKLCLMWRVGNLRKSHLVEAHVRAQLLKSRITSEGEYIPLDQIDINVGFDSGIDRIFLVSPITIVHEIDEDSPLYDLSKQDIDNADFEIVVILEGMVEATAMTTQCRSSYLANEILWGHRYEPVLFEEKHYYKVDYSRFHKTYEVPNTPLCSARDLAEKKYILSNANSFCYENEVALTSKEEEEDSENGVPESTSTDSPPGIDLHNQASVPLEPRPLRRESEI
KCNQ1 pot = potentiates or activates the human KCNQ1 potassium channel. CHO-K1 KCNQ1, thallium flux FluxOR fluorescence; hits give high values. P51787. AID 2648. actives 0.35% (n = 310,000). B-score at 10 µM;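 active = fluorescence ratio B-score, a plate-corrected score, at least three library SD, with initial intensity B-score within 5 SD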
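Assay system: CHO-K1 cells stably expressing KCNQ1. Medium: assay buffer for compound exposure, DMSO matched across wells. Timing: 37 °C overnight plating, 90-min dark dye load, 20-min compound pretreatment. Signal: kinetic FluxOR fluorescence, 10 s baseline plus 110 s post-stimulus.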
hERG protect = hERG (human) protection from proarrhythmic block | activation (rescue from dofetilide block), less the hit threshold, % at 10 µM | AID 1511 | Q12809 | CHO-hERG, FluxOR thallium flux, dofetilide IC70 present | actives 0.51% (n = 310,000);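 active = activation above the mean of controls blocked by dofetilide plus 5 SD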;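 note: thallium influx through hERG after potassium depolarization seen as dye fluorescence rise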
KCNK9 inh = human KCNK9 channel inhibition. Q9NPC2. HEK293 KCNK9, FluxOR thallium flux fluorescence; hits give low values. B-score at 10 µM. actives 1.2% (n = 310,000). AID 488922;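 active = ratio B-score over 3 SD below the library mean, with starting fluorescence within 5 SD of its mean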;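 note: negative B-score means less thallium flux so channel inhibition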
KCNQ1 inh = human KCNQ1 channel inhibition. CHO-K1 KCNQ1, FluxOR thallium flux fluorescence; hits give high values. B-score at 10 µM. actives 1.3% (n = 310,000);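 active = compounds whose thallium flux B-score, printed positive for inhibition, exceeds three library SD while starting fluorescence stays within three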;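 note: channel opened by potassium depolarization with thallium stimulus after 20 min compound exposure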
KCNQ1 inh valid = human KCNQ1 channel inhibition, validation assay | actives 93% (n = 1,600) | shares compounds with KCNQ1 inh | KCNQ1 cell line, FluxOR thallium flux fluorescence | inhibition, % at 10 µM;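 active = primary screen active, with duplicate mean exceeding buffer control mean plus 3 SD of buffer wells, cut at about 28% in these data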;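 note: 0% = buffer control ratio and 100% = XE991 inhibitor control ratio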
CHO KCNQ1 ctr = activity in parental CHO cells lacking KCNQ1 | fluorescence ratio (Tl flux) at 10 µM | parental CHO-K1, FluxOR thallium flux fluorescence ratio; hits give low values; zero means no signal rise above baseline | shares compounds with KCNQ1 inh | actives 21% (n = 1,600) | AID 588366;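 active = mean of duplicate thallium-flux fluorescence ratios in parental host cells more than 5 SD below the buffer control mean, cut at about 0.38 in these data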;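 note: ratio is peak minus minimum fluorescence divided by baseline fluorescence; actives read low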
KCNQ1 ephys val = blocks human KCNQ1 current in automated patch clamp | shares compounds with KCNQ1 inh | KCNQ1-CHO cells | calls only at 10 µM | actives 20% (n = 490);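 active = KCNQ1 current drop exceeding 3 SD of negative control wells, seen in both duplicate runs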;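 note: steady state current during a 2 s step from -80 to +40 mV; negative values mean current inhibition and positive values mean potentiation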
KCNQ2 spec = rat KCNQ2 inhibition in KCNQ1 inhibitor specificity screen | shares compounds with KCNQ1 inh | KCNQ2 cells, FluxOR thallium flux fluorescence | inhibition, % at 10 µM | actives 71% (n = 1,600);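 active = mean percent inhibition of the KCNQ2 thallium signal more than 5 SD above the buffer-only control wells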;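 note: KCNQ2 expressed in CHO cells; 0% = buffer control wells and 100% = XE-991 inhibitor control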
KCNQ1-KCNE1 inh = human KCNQ1/KCNE1 inhibition in KCNQ1 specificity screen; shares compounds with KCNQ1 inh; KCNQ1/KCNE1 cells, FluxOR thallium flux fluorescence; inhibition, % at 10 µM; actives 77% (n = 1,600); AID 652147;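 active = mean percent inhibition of duplicate wells above the buffer-only control mean plus 3 SD of those controls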;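 note: 0% = buffer only wells and 100% = XE-991 inhibitor control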
Active calls of the source: *; i = inactive; · = no result shown; + = active, no number. A selection: hits, their analogues and other compounds. The true share with any hit is near 3.8%.

SMILES	KCNK3 block	Kir21 inh	KCNQ1 pot	hERG protect	KCNK9 inh	KCNQ1 inh	KCNQ1 inh valid	CHO KCNQ1 ctr	KCNQ2 spec	KCNQ1-KCNE1 inh	others
Cc1noc(C)c1CSCC(=O)Nc1cc(Cl)ccc1N1CCCCC1	i	-0.96	i	-13	i	8*	125*	0.38*	121%*	174%*
O=C(N/N=C/c1ccccn1)c1ccco1	i	-0.92	i	-7	i	i	·	·	·	·
O=C(NCc1ccncc1)c1cccc(S(=O)(=O)N2CCc3ccccc32)c1	i	·	·	·	·	·	·	·	·	·
Cc1ccc2ncc(S(=O)(=O)c3ccccc3)c(N3CCCCC3C)c2c1 (stereo not given)	i	-0.23	i	-21	i	7*	126*	0.32*	131%*	+
Cc1ccc(CCNS(=O)(=O)c2cc3c(cc2C)NC(=O)CO3)cc1	i	-0.12	i	-9	i	i	·	·	·	·
Cc1cccc(N2CCN(C(=O)c3noc4c3COc3ccc(C)cc3-4)CC2C)c1 (stereo not given)	i	0.28	i	-15	i	10*	88*	0.5	98%*	112%*
COc1cc(-c2nc3ccccn3c2/N=C/c2cc(OC)c(OC)c(OC)c2)ccc1O	i	-0.03	i	-7	i	i	·	·	·	·
Cc1cc(C(=O)NCc2cc(F)cc3c2OCOC3)nn1C	i	1.2	i	-8	i	i	·	·	·	·
Cc1cc(C)c(-c2cc(NC(=O)CSc3n[nH]c(N)n3)n(-c3ccccc3)n2)cc1C	i	0.52	i	-15	i	7*	78*	0.45	89%*	128%*
Cc1ccc(-n2ncc3c2CCCC3NC(=O)c2ccoc2)cc1C (stereo not given)	i	-1.4	i	-8	i	i	·	·	·	·
CC(C)(C)C(=O)Cn1c(=N)n(Cc2ccccc2)c2ccccc21	i	-0.19	i	-16	i	7*	86*	0.39	114%*	90%*
COc1ccccc1NC(=O)CN1CCC(n2c(C)nc3cc(F)ccc32)CC1	i	-0.61	i	-13	i	8*	116*	0.44	97%*	98%*	KCNQ1 ephys val=i
CCOC(=O)c1sc(NC(=O)CSc2ncn(-c3ccccc3)n2)nc1C	i	0.44	i	-8	i	16*	26*	0.52	i	i
NS(=O)(=O)c1ccc(CCNC(=O)c2cc(=O)[nH]c3ccccc23)cc1	i	1.3	i	-4	i	i	·	·	·	·
CCCNC(=O)Nc1cc(OC)c(OC)cc1Cc1nccc2cc(OC)c(OC)cc12	i	0.66	i	-8	i	i	·	·	·	·
Cc1nn(-c2ccccc2)c2c1C(c1ccc(F)cc1F)C(C#N)=C(N)O2 (stereo not given)	i	-0.45	i	-6	i	7*	45*	0.51	i	52%*
CN1CCN(c2nc(-c3ccc(Cl)cc3)nc3ccccc23)CC1	i	-1.9	i	-12	i	i	·	·	·	·
CC(C)c1ccc(NC(=S)NCc2ccc3c(c2)OCO3)cc1	i	1.8	i	-15	i	8*	82*	0.51	i	61%*
